Test results reported in ChEMBL document CHEMBL3414437, “Synthesis of CDDO-amino acid-nitric oxide donor trihybrids as potential antitumor agents against both drug-sensitive and drug-resistant colon cancer” (J Med Chem, 2015).
Calls of active or inactive are those of the source. The calls are words filed in the database; no cut-off is given here.

Tests used:
[1] = (§1) Antiproliferative activity against 5-FU resistant human HCT8 cells assessed as inhibition of cell proliferation at 1 uM after 72 hrs by MTT assay; type: functional; conditions: HCT-8, 72 h, read-out: GI
How it was run: (§2)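 Cells grown in DMEM with 10% FBS and exposed to compound at 1 µM for 72 h. Proliferation measured by MTT at 570 nm and expressed as % inhibition versus untreated cells. Mean ± SD of three independent experiments.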

[2] = system: HCT-8; experiment: Induction of nitric oxide release in 5-FU resistant human HCT8 cells at 100 uM incubated for 150 mins by Griess assay; type: functional, cell-based
How it was run: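 Cells (1 × 10^6/well) treated in triplicate with compound at 100 µM for 150 min. Lysates mixed with Griess reagent for 10 min at 37 °C and read at 540 nm. Nitrite quantified from a sodium nitrite standard curve; 0.4% DMSO-treated cells served as background. Mean ± SD of three experiments.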

[3] = system: HCT-8; experiment: Antiproliferative activity against human HCT8 cells assessed as inhibition of cell proliferation at 0.25 uM dosed 1 hr after NO scavenger carboxy-PTIO treatment and measured after 24 hrs by MTT assay; type: functional
[4] = system: HCT-8; experiment: Antiproliferative activity against 5-FU resistant human HCT8 cells assessed as inhibition of cell proliferation at 0.25 uM dosed 1 hr after NO scavenger carboxy-PTIO treatment and measured after 24 hrs by MTT assay; type: functional
[5] = target: T1, Broad substrate specificity ATP-binding cassette transporter ABCG2 (Homo sapiens, UniProt Q9UNQ0); experiment: Induction of nitrosylation of BCRP protein in FU-resistant human HCT8 cells at 0.25 to 1 uM incubated for 24 hrs by Western blotting method; type: cell-based; conditions: hct-8, 24 h
T1 sequence (Q9UNQ0 whole entry): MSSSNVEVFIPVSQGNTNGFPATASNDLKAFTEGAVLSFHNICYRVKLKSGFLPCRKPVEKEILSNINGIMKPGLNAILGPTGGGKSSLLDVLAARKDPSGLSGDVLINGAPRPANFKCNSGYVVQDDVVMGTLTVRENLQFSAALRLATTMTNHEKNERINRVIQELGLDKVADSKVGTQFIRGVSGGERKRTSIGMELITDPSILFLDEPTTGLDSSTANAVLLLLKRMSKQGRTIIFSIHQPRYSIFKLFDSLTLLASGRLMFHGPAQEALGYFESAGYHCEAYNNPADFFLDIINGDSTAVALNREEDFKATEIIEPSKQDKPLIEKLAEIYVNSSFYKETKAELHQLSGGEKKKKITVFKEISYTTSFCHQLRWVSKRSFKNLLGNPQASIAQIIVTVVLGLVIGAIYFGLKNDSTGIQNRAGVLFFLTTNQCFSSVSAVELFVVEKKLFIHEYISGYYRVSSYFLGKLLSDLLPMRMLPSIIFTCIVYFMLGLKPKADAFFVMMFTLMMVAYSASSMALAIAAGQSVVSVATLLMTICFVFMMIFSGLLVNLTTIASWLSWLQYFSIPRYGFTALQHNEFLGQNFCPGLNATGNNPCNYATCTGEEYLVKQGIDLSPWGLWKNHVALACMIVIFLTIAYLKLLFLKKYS
How it was run: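 HCT-8/5-FU cells (1 × 10^6) treated in duplicate for 24 h with 0.25, 0.5 or 1 µM test compound or 1 µM reference, with or without PTIO. Lysates immunoprecipitated overnight at 4 °C with anti-nitrotyrosine antibody on protein G beads. Eluates blotted with specific anti-Pgp, anti-MRP1 or anti-BCRP antibodies and quantified by densitometry. Mean ± SD of three experiments.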

[6] = system: Mus musculus; experiment: Toxicity in ICR mouse assessed as mouse mortality incidence at 0.60 x 10^3 to 2.38 x 10^3 umol/kg administered as single dose via oral gavage measured up to 14 days post treatment; type: organism-based; conditions: in vivo, 336 h
How it was run: (§3)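 Adult ICR mice of either sex were randomised and given a single oral gavage dose of 500, 1000, 1500 or 2000 mg/kg in cremophor-EL/DMSO/PBS (1:1:8). Survival, behaviour, water and food intake, body weight and activity were monitored for up to 14 days. Body weights were taken on days 0, 7 and 14.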

[7] = system: Mus musculus; experiment: Toxicity in ICR mouse assessed as body weight changes at 0.60 x 10^3 to 2.38 x 10^3 umol/kg administered as single dose via oral gavage measured up to 14 days post treatment; type: organism-based; conditions: in vivo, 336 h; how it was run: as §3
[8] = system: Mus musculus; experiment: Toxicity in female ICR mouse assessed as body weight level at 2.38 x 10^3 umol/kg administered as single dose via oral gavage measured on day 7 post treatment (reference value: 19.8 +/- 0.92 g); type: organism-based; conditions: in vivo
[9] = Antitumor activity against FU-resistant human HCT8 cells xenografted in nude BALB/c mouse assessed as reduction in tumor weight at 17.8 umol/kg administered as via oral gavage daily for 21 days; type: functional; conditions: HCT-8, po, 504 h
How it was run: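 Male BALB/c nude mice, 6–8 weeks old, inoculated s.c. in the right flank with HCT-8/5-FU cells (2 × 10^6). Once tumors reached 180–200 mm3 (days 9–11), mice were randomized (n = 8) to daily oral gavage for 21 days in cremophor-EL/DMSO/PBS (1:1:8). Tumor volume = W2(L/2), caliper-measured every other day, blinded; tumors weighed at end.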

[10] = system: Mus musculus; experiment: Toxicity in nude BALB/c mouse xenografted with FU-resistant human HCT8 cells assessed as abnormal color changes in heart at 17.8 to 35.7 umol/kg administered as via oral gavage daily for 21 days; type: organism-based, HCT-8; conditions: in vivo, 504 h
How it was run: (§4)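 Male BALB/c nude mice aged 6-8 weeks, implanted s.c. in the right flank with HCT-8/5-FU cells (2 × 10^6). Once tumors reached 180-200 mm3 (days 9-11), randomized to daily gavage for 21 days in cremophor-EL/DMSO/PBS (1:1:8), 0.2 mL. At the end, liver, kidney, lung and heart checked for size, colour and weight. n = 8 per group.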

[11] = system: HCT-8; experiment: as §1; type: functional; how it was run: as §2
[12] = target: Signal transducer and activator of transcription 3 (Homo sapiens) (UniProt P40763); experiment: Inhibition of STAT3 protein phosphorylation in FU-resistant human HCT8 cells at 1 uM incubated for 24 hrs by Western blotting method; type: cell-based; conditions: HCT-8
Chain of Signal transducer and activator of transcription 3 (Homo sapiens) (P40763 whole entry): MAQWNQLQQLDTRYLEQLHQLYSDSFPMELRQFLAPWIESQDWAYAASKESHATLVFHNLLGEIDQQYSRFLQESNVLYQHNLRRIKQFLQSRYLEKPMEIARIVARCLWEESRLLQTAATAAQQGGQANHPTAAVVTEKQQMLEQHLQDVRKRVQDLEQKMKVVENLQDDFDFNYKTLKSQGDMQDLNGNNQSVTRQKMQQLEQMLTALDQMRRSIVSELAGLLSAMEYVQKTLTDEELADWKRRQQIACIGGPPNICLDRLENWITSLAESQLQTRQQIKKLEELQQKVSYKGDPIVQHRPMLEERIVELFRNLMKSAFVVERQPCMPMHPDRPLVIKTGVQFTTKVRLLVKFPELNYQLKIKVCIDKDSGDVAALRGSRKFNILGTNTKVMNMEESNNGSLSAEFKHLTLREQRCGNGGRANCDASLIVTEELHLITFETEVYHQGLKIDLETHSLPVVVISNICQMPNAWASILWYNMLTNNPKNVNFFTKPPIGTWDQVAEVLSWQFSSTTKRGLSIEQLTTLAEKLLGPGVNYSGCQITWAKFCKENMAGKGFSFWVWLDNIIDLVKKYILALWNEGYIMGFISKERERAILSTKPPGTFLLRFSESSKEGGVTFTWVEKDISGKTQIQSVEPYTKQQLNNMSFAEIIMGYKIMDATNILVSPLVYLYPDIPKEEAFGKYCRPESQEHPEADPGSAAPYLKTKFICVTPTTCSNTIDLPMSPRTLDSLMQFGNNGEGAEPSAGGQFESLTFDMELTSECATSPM
How it was run: (§5)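 Cells (1 x 10^6) grown 24 h in 6 cm dishes, then exposed in duplicate for 24 h to 0.25, 0.5 or 1 µM compound, with or without PTIO. Lysates (20 µg/lane) were run on 7.5% SDS-PAGE, blotted to PVDF and blocked in 5% milk. HRP secondaries with ECL detection; bands quantified by densitometry against β-actin or GAPDH. Three separate experiments, mean ± SD.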

[13] = target: RAC-alpha serine/threonine-protein kinase (Homo sapiens) (UniProt P31749); experiment: Inhibition of AKT protein phosphorylation in human HCT8 cells at 1 uM incubated for 24 hrs by Western blotting method; type: cell-based; conditions: HCT-8; how it was run: as §5
Chain of RAC-alpha serine/threonine-protein kinase (Homo sapiens) (P31749 whole entry): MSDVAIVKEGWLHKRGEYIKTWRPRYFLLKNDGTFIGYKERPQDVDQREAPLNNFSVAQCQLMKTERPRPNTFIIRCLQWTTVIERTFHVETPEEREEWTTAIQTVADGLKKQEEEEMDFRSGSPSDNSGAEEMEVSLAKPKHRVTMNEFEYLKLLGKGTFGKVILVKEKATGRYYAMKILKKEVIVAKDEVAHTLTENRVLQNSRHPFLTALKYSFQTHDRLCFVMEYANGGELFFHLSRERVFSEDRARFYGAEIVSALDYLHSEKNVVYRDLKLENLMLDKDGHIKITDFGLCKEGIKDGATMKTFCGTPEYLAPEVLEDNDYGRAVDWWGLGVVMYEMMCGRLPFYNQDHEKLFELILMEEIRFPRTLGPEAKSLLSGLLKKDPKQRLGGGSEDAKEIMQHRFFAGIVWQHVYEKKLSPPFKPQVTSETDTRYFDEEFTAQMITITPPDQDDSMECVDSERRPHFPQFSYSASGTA

[14] = system: HCT-8; experiment: Inhibition of ERK protein phosphorylation in human HCT8 cells at 1 uM incubated for 24 hrs by Western blotting method; type: cell-based; how it was run: as §5
[15] = system: Mus musculus; experiment: Toxicity in nude BALB/c mouse xenografted with FU-resistant human HCT8 cells assessed as abnormal size changes in liver at 59.4 umol/kg administered as via oral gavage daily for 21 days; type: organism-based, HCT-8; conditions: in vivo, 504 h; how it was run: as §4
[16] = system: Mus musculus; experiment: Toxicity in nude BALB/c mouse xenografted with FU-resistant human HCT8 cells assessed as abnormal size changes in kidney at 59.4 umol/kg administered as via oral gavage daily for 21 days; type: organism-based, HCT-8; conditions: in vivo, 504 h; how it was run: as §4

inhibition [12]	inhibition [13]	Compound	inhibition of growth at 1 µM [1]	Activity [2]	inhibition [3]	inhibition [4]	Activity [5]	Activity [6]	Activity [7]	Activity [8]	inhibition in vivo at 17.8 µmol/kg [9]	Activity [10]	growth inhibition (GI) [11]	inhibition [14]	Activity [15]	Activity [16]
–	–	CC1(C)CC[C@]2(C(=O)NCC(=O)OCC#CCOc3no[n+]([O-])c3S(=O)(=O)c3ccccc3)CC[C@]3(C)[C@H](C(=O)C=C4[C@@]5(C)C=C(C#N)C(=O)C(C)(C)[C@@H]5CC[C@]43C)[C@@H]2C1	> 90%	Active	inactive	inactive	Dose-dependent effect	Non-toxic	Non-toxic	25 g	49.2%	Non-toxic	–	–	–	–
Active	Active	COC(=O)[C@]12CCC(C)(C)C[C@H]1[C@H]1C(=O)C=C3[C@@]4(C)C=C(C#N)C(=O)C(C)(C)[C@@H]4CC[C@@]3(C)[C@]1(C)CC2 [BARDOXOLONE METHYL]	–	–	–	–	–	–	–	–	–	–	Active	Active	Non-toxic	Non-toxic
